Experimental findings from ChEMBL document CHEMBL4190282, “The Conjugated Double Bond of Coniferyl Aldehyde Is Essential for Heat Shock Factor 1 Mediated Cytotoprotection” (J Nat Prod, 2017) are described below.

For data set [1], the system named is MEF. In words: Cytoprotective activity against IR-induced caspase3 cleavage in HSF1 deficient MEF at 3 uM pretreated for 1 hr followed by 10 Gy irradiation measured after 48 hrs by immunoblotting analysis. The data set is classed as functional, cell-based. Particulars: Mus musculus. The procedure, abridged: (§1)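 HSF1+/+ or HSF1−/− MEFs in DMEM with heat-inactivated 10% FBS, nonessential amino acids, glutamine, HEPES, 37 °C, 5% CO2. 1 h pretreatment at 3 μM, then 0.5 μM paclitaxel or 20 μM cisplatin for 24 h, or 10 Gy 137Cs γ-rays (3.81 Gy/min) for 48 h. Cleaved PARP and caspase-3 immunoblotted; bands normalized to loading control, fold-change vs negative control, ≥3 independent experiments.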
Background: A western blot detects proteins with antibodies after separation by electrophoresis.

Data set [2] has as its target T1, Heat shock factor protein 1 (Homo sapiens) (UniProt Q00613).
T1 sequence (whole entry): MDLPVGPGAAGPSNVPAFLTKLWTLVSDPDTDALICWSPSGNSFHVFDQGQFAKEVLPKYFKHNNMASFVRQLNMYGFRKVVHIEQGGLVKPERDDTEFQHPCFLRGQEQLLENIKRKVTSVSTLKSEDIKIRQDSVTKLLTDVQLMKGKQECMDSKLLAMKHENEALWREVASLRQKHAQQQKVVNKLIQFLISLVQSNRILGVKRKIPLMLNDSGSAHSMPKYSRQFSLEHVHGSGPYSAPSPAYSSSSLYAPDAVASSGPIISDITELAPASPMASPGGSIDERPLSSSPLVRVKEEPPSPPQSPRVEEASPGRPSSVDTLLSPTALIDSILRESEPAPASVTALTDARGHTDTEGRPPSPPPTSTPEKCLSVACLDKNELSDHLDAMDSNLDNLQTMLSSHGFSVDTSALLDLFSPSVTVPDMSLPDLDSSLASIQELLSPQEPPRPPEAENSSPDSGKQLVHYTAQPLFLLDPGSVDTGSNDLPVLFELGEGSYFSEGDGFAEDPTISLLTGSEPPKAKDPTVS
In words: Activation of HSF1 in human L132 cells assessed as increase in HSP70 protein levels at 3 uM after 6 to 24 hrs by immunoblotting analysis. The data set is classed as cell-based. The method, boiled down: (§2)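 L132 cells treated at 3 μM for 12 h, or at various doses for 12 h, or at 3 μM over a time course. Lysates resolved by SDS-PAGE, blotted to nitrocellulose, milk-blocked, primary antibodies 18 h at 4 °C, ECL detection. HSP27, HSP70 and Ser326-phospho-HSF1 bands normalized to loading control; ≥3 independent experiments; celastrol 1 μM positive control.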

For data set [3], the target named is T1, Heat shock factor protein 1 (Homo sapiens). In words: Activation of HSF1 in human L132 cells assessed as increase in HSP25 protein levels at 3 uM after 12 hrs by immunoblotting analysis. The data set is classed as cell-based. The procedure, abridged: as §2
Data set [4] deals with T2, Heat shock factor protein 1 (Mus musculus) (UniProt P38532).
T2 sequence (whole entry): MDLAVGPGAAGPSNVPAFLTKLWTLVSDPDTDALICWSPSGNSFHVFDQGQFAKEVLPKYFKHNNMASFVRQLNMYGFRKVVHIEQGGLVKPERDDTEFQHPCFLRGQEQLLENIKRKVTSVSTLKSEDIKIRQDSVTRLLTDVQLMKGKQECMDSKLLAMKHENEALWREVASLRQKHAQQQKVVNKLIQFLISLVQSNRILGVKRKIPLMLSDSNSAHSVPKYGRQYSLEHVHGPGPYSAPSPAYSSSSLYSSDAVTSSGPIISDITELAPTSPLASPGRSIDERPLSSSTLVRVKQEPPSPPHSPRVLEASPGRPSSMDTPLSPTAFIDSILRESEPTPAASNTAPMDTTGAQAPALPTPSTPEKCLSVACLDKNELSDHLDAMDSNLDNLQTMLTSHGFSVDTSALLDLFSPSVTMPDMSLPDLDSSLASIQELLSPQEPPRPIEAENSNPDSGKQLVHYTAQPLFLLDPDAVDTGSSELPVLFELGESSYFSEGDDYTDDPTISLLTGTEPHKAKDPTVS
Nature of the data set: Activation of HSF1 in MEF assessed as protection against IR-induced PARP cleavage at 3 uM pretreated for 1 hr followed by 10 Gy irradiation measured after 48 hrs by immunoblotting analysis. The data set is classed as cell-based. The procedure, abridged: as §1

For data set [5], the system named is Mus musculus. Nature of the data set: Protection against IR-induced bone marrow damage in ICR mouse at 10 mg/kg, ip administered once before and three times after 4.5 Gy irradiation measured after 9 days by hematoxylin and eosin staining based assay. The data set is classed as functional, organism-based. The procedure, abridged: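 Female ICR mice (5–6 weeks) given 4.5 Gy whole-body IR, dosed ip at 10 mg/kg once before and three times after IR; 5 per group, sacrificed day 9. BM cellularity from H&E (hematopoietic cells per 200×200 μm area); peripheral WBC, lymphocytes, neutrophils; Ki67 IHC counted in five fields per femur; relative spleen weight vs control. Means ± SD, Student's t test.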

Data set [6] relates to Mus musculus. Nature of the data set: Protection against IR-induced mortality in ICR mouse assessed as increase in mean survival days at 5 to 10 mg/kg, ip administered once before and three times after 7 Gy irradiation measured daily for 30 days. The data set is classed as functional, organism-based. The procedure, abridged:
(§3)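 Female ICR mice (5–6 weeks, 25–30 g) given 7 Gy whole-body IR; dosed ip at 5 or 10 mg/kg once before and three times after IR, DMSO stock diluted in modified PBS. Survival days and radiation sickness signs checked twice daily; 10 mice per group.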

For data set [7], the system named is L132. In words: Cytoprotective activity against cisplatin-induced caspase3 cleavage in human L-132 cells at 3 uM pretreated for 1 hr followed by cisplatin addition measured after 24 hrs by immunoblotting analysis. The data set is classed as functional, cell-based. The procedure, abridged:
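Human embryonic lung L132 cells in RPMI with 10% FBS. 1 h pretreatment at 3 μM, then 0.5 μM paclitaxel or 20 μM cisplatin for 24 h, or 10 Gy 137Cs γ-rays (3.81 Gy/min) for 48 h. Cleaved PARP and caspase-3 immunoblotted (ECL); bands normalized to loading control, fold-change vs negative control, ≥3 independent experiments.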

Data set [8] concerns the target T1, Heat shock factor protein 1 (Homo sapiens). Nature of the data set: Activation of HSF1 in human L132 cells assessed as increase in HSP70 mRNA expression at 3 uM after 12 hrs by RT-PCR analysis. It is filed as cell-based. The method, boiled down: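 L132 human lung fibroblasts treated 12 h at 3 μM; hsp27 and hsp70 mRNA measured by RT-PCR under the same conditions as immunoblotting. Celastrol 1 μM positive control.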

Data set [9] deals with Mus musculus. Nature of the data set: Protection against IR-induced lethargy in ICR mouse at 5 to 10 mg/kg, ip administered once before and three times after 7 Gy irradiation measured daily for 30 days. It is filed as functional, organism-based. The procedure, abridged: as §3
Data set [10] concerns Mus musculus. Nature of the data set: Toxicity in ICR mouse at 10 mg/kg, ip measured within 30 days. It is filed as organism-based. The settings on record: in vivo, 720 h. The procedure, abridged: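 Normal ICR mice given 10 mg/kg ip (DMSO stock diluted in modified PBS); observed for signs of toxicity over 30 days.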
The subject of data set [11] is L132. Nature of the data set: Cytoprotective activity against paclitaxel-induced cell death in human L-132 cells at 3 uM pretreated for 1 hr followed by paclitaxel addition measured after 24 hrs by FACS analysis. It is filed as functional, cell-based. The method, boiled down: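 L132 cells in RPMI with 10% FBS. 1 h pretreatment at 3 μM, then 0.5 μM paclitaxel or 20 μM cisplatin for 24 h, or 10 Gy γ-rays for 48 h. Cells trypsinized, washed, stained with propidium iodide and analysed by flow cytometry. Means ± SD of ≥3 independent experiments, fold-change vs negative control.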
For orientation: Flow cytometry measures light scatter and fluorescence of single cells or particles in a stream.

Active and inactive are the calls of the source. The rule behind the calls is not given here.

Regarding `COc1cc(/C=C/CO)ccc1O` [CONIFERYL ALCOHOL], in [1], the result was inactive. The result in data set [2], in data set [3], in [4], in data set [5], in data set [6] and in [7] was Active. In addition, the outcome in data set [8], in data set [9] and in data set [11] was Active. Further, the Activity entry in [10] is reported as “Non-Toxic”.
Take `COc1cc(/C=C/C=O)ccc1O` [CONIFERYL ALDEHYDE]: in data set [1], the result was inactive. Further, the result in data set [2], in [3], in data set [4], in data set [5], in [6] and in data set [7] was Active. In addition, the result in data set [8], in data set [9] and in [11] was Active. Moreover, in data set [10], the Activity entry was “Non-Toxic”.
